Assay results from different studies.
Lines come from different studies, so protocols differ.
ABCB1: ATP-dependent translocase ABCB1 (ABCB1, Homo sapiens, UniProt P08183)
SLC47A2: Multidrug and toxin extrusion protein 2 (SLC47A2, Homo sapiens, UniProt Q86VL8)

Structure (SMILES)	target	assay	system	conditions	measurement	value
C[C@H]1O[C@@H](O[C@H]2[C@@H](O)C[C@H](O[C@H]3[C@@H](O)C[C@H](O[C@H]4CC[C@@]5(C)[C@H](CC[C@@H]6[C@@H]5C[C@@H](O)[C@]5(C)[C@@H](C7=CC(=O)OC7)CC[C@]65O)C4)O[C@@H]3C)O[C@@H]2C)C[C@H](O)[C@@H]1O	ABCB1		human, plasma	oral, 0.5 mg	half-life	42.5 h
COCCc1ccc(OCC(O)CNC(C)C)cc1 (stereo not shown)	ABCB1		MDCK-MDR1	5 µM	efflux ratio	0.981
CN/C(=N/CCSCc1nc[nH]c1C)NC#N	SLC47A2	transporter uptake, inhibitor	HEK293	100 µM, 2 min	inhibition	76%
CC1(C)CCC2(CC1)N[C@@H](C(=O)N[C@@H]1CC[C@@H](C(N)=O)OC1)[C@H](c1ccnc(Cl)c1F)[C@]21C(=O)Nc2cc(Cl)ccc21	ABCB1		Caco-2	1 µM, 2 h	efflux ratio	16.1
C[C@]12CCCN1CC1=NNC(=O)c3cc(F)cc4[nH]c2c1c34	ABCB1		MDCK-MDR1	10 µM	Papp B→A	41.2 ×10⁻⁶ cm/s
Cc1cc(Nc2ncnc3ccc(NC4=NC(C)(C)CO4)cc23)ccc1Oc1ccn2ncnc2c1	ABCB1		MDCK-MDR1, Caco-2	1 µM, 1 h, pH 7.4	efflux ratio	9.48
O=C(O)CSc1nnc(Br)n1-c1ccc(C2CC2)c2ccccc12	SLC47A2	transporter uptake, inhibitor	HEK293	10 µM, 2 min	inhibition	-16%
CCc1cc(/C(C)=N/OCc2ccc(C3CCCCC3)c(C(F)(F)F)c2)ccc1CN1CC(C(=O)O)C1	Cytochrome P450 2A6 (CYP2A6, Homo sapiens, UniProt P11509)	enzyme activity, inhibitor	human, liver microsomes	200 µM, 20 min	inhibition	30.6%
C=C[C@H]1C[N@@]2CC[C@H]1C[C@@H]2[C@@H](O)c1ccnc2ccc(OC)cc12	ABCB1		MDCK-MDR1	5 µM	Papp B→A	40.6 ×10⁻⁶ cm/s
Nc1nc(NC2CC2)c2ncn([C@H]3C=C[C@@H](CO)C3)c2n1	SLC47A2	transporter uptake, inhibitor			IC50	> 500 µM
